Measurements reported in ChEMBL document CHEMBL5356993, “Novel pyrazolo[3,4-d]pyrimidine derivatives: design, synthesis, anticancer evaluation, VEGFR-2 inhibition, and antiangiogenic activity” (RSC Med Chem, 2023).

Columns and labels:
Assay type in all cases: functional
Conditions in all cases: read-out: GI
[1] = test system: UACC-62; assay: Antiproliferative activity against human UACC-62 cells assessed as cell growth inhibition at 10 uM incubated for 48 hrs by SRB assay relative to control
Summary of the method: (§1)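 Cells pre-incubated 24 h at 37°C, 5% CO2, then exposed to compound (DMSO stock diluted in medium with 50 µg/mL gentamicin) for 48 h. Adherent cells fixed with cold TCA (final 10%, 60 min, 4°C); suspension cells fixed with 16% TCA final. Stained with 0.4% SRB in 1% acetic acid for 10 min, dye solubilized in 10 mM Trizma base, absorbance read at 515 nm. Growth calculated against time-zero and untreated control plates.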

[2] = test system: CAKI-1; assay: Antiproliferative activity against human CAKI-1 cells assessed as cell growth inhibition at 10 uM incubated for 48 hrs by SRB assay relative to control
[3] = test system: A549; assay: Antiproliferative activity against human A549 cells assessed as cell growth inhibition at 10 uM incubated for 48 hrs by SRB assay relative to control
[4] = test system: LOX IMVI; assay: Antiproliferative activity against human LOX IMVI cells assessed as cell growth inhibition at 10 uM incubated for 48 hrs by SRB assay relative to control
[5] = test system: RPMI-8226; assay: Antiproliferative activity against human RPMI-8226 cells assessed as cell growth inhibition at 10 uM incubated for 48 hrs by SRB assay relative to control
[6] = test system: HOP-62; assay: Antiproliferative activity against human HOP-62 cells assessed as cell growth inhibition at 10 uM incubated for 48 hrs by SRB assay relative to control
[7] = test system: ACHN; assay: Antiproliferative activity against human ACHN cells assessed as cell growth inhibition at 10 uM incubated for 48 hrs by SRB assay relative to control
[8] = test system: PC-3; assay: Antiproliferative activity against human PC-3 cells assessed as cell growth inhibition at 10 uM incubated for 48 hrs by SRB assay relative to control
[9] = test system: SK-OV-3; assay: Antiproliferative activity against human SK-OV-3 cells assessed as cell growth inhibition at 10 uM incubated for 48 hrs by SRB assay relative to control
Summary of the method: (§2)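 Cells plated in 96-well plates at […] cells/well and preincubated 24 h at 37 °C, 5% CO2. Time-zero plates were TCA-fixed. Compound was diluted in medium with 50 µg/mL gentamicin and cells exposed for 48 h. Adherent cells fixed with 10% final TCA; suspension cells with 16% final TCA. Plates stained with 0.4% SRB in 1% acetic acid, dye solubilized in 10 mM Trizma, absorbance read at 515 nm. Percent growth calculated against time-zero and control.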

[10] = test system: COLO 205; assay: Antiproliferative activity against human COLO 205 cells assessed as cell growth inhibition at 10 uM incubated for 48 hrs by SRB assay relative to control
[11] = test system: SF-295; assay: Antiproliferative activity against human SF-295 cells assessed as cell growth inhibition at 10 uM incubated for 48 hrs by SRB assay relative to control; summary of the method: as §2
[12] = test system: SF-268; assay: Antiproliferative activity against human SF-268 cells assessed as cell growth inhibition at 10 uM incubated for 48 hrs by SRB assay relative to control
[13] = test system: Malme-3M; assay: Antiproliferative activity against human Malme-3M cells assessed as cell growth inhibition at 10 uM incubated for 48 hrs by SRB assay relative to control
[14] = test system: SK-MEL-2; assay: Antiproliferative activity against human SK-MEL-2 cells assessed as cell growth inhibition at 10 uM incubated for 48 hrs by SRB assay relative to control; summary of the method: as §2
[15] = test system: NCI/ADR-RES; assay: Antiproliferative activity against human NCI-ADR-RES cells assessed as cell growth inhibition at 10 uM incubated for 48 hrs by SRB assay relative to control
[16] = test system: SW-620; assay: Antiproliferative activity against human SW620 cells assessed as cell growth inhibition at 10 uM incubated for 48 hrs by SRB assay relative to control; summary of the method: as §1
[17] = test system: DU-145; assay: Antiproliferative activity against human DU-145 cells assessed as cell growth inhibition at 10 uM incubated for 48 hrs by SRB assay relative to control
[18] = test system: HL-60(TB); assay: Antiproliferative activity against human HL-60(TB) cells assessed as cell growth inhibition at 10 uM incubated for 48 hrs by SRB assay relative to control
Summary of the method: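 Cells were plated at […] cells/well and preincubated 24 h at 37°C, 5% CO2, with time-zero plates TCA-fixed. Compound was diluted from DMSO stock in medium with 50 µg/mL gentamicin, then exposed for 48 h. Settled suspension cells were fixed with 80% TCA (final 16%), stained with 0.4% SRB and solubilized in 10 mM Trizma, A515. Growth was taken relative to Tz and control.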

[19] = test system: HCT-116; assay: Antiproliferative activity against human HCT-116 cells assessed as cell growth inhibition at 10 uM incubated for 48 hrs by SRB assay relative to control
[20] = test system: SK-MEL-28; assay: Antiproliferative activity against human SK-MEL-28 cells assessed as cell growth inhibition at 10 uM incubated for 48 hrs by SRB assay relative to control; summary of the method: as §2
[21] = test system: OVCAR-3; assay: Antiproliferative activity against human OVCAR-3 cells assessed as cell growth inhibition at 10 uM incubated for 48 hrs by SRB assay relative to control; summary of the method: as §2
[22] = test system: HOP-92; assay: Antiproliferative activity against human HOP-92 cells assessed as cell growth inhibition at 10 uM incubated for 48 hrs by SRB assay relative to control; summary of the method: as §2
[23] = test system: HCT-15; assay: Antiproliferative activity against human HCT-15 cells assessed as cell growth inhibition at 10 uM incubated for 48 hrs by SRB assay relative to control
[24] = test system: A498; assay: Antiproliferative activity against human A498 cells assessed as cell growth inhibition at 10 uM incubated for 48 hrs by SRB assay relative to control; summary of the method: as §2
[25] = test system: OVCAR-8; assay: Antiproliferative activity against human OVCAR-8 cells assessed as cell growth inhibition at 10 uM incubated for 48 hrs by SRB assay relative to control
[26] = test system: KM12; assay: Antiproliferative activity against human KM12 cells assessed as cell growth inhibition at 10 uM incubated for 48 hrs by SRB assay relative to control; summary of the method: as §2
[27] = test system: MDA-MB-435; assay: Antiproliferative activity against human MDA-MB-435 cells assessed as cell growth inhibition at 10 uM incubated for 48 hrs by SRB assay relative to control
[28] = test system: TK-10; assay: Antiproliferative activity against human TK-10 cells assessed as cell growth inhibition at 10 uM incubated for 48 hrs by SRB assay relative to control; summary of the method: as §1
[29] = test system: MDA-MB-468; assay: Antiproliferative activity against human MDA-MB-468 cells assessed as cell growth inhibition at 10 uM incubated for 48 hrs by SRB assay relative to control
[30] = test system: OVCAR-5; assay: Antiproliferative activity against human OVCAR-5 cells assessed as cell growth inhibition at 10 uM incubated for 48 hrs by SRB assay relative to control; summary of the method: as §2
[31] = test system: NCI-H322M; assay: Antiproliferative activity against human NCI-H322M cells assessed as cell growth inhibition at 10 uM incubated for 48 hrs by SRB assay relative to control
[32] = test system: IGROV-1; assay: Antiproliferative activity against human IGROV-1 cells assessed as cell growth inhibition at 10 uM incubated for 48 hrs by SRB assay relative to control

Row | SMILES | inhibition of growth at 10 µM [1] [%] | inhibition of growth at 10 µM [2] [%] | inhibition of growth at 10 µM [3] [%] | inhibition of growth at 10 µM [4] [%] | inhibition of growth at 10 µM [5] [%] | inhibition of growth at 10 µM [6] [%] | inhibition of growth at 10 µM [7] [%] | inhibition of growth at 10 µM [8] [%] | inhibition of growth at 10 µM [9] [%] | inhibition of growth at 10 µM [10] [%] | inhibition of growth at 10 µM [11] [%] | inhibition of growth at 10 µM [12] [%] | inhibition of growth at 10 µM [13] [%] | inhibition of growth at 10 µM [14] [%] | inhibition of growth at 10 µM [15] [%] | inhibition of growth at 10 µM [16] [%] | inhibition of growth at 10 µM [17] [%] | inhibition of growth at 10 µM [18] [%] | inhibition of growth at 10 µM [19] [%] | inhibition of growth at 10 µM [20] [%] | further results
1 | Cc1nc2c(cnn2-c2ccccc2)c(=O)n1-c1ccc(NC(=O)c2ccc(Cl)cc2)cc1 | 32.2 | 29.7 | 26.1 | 33.4 | 52.9 | 41.1 | 32.6 | 36.7 | < 15 | 18.8 | 45.9 | < 15 | 33.3 | 26.1 | 44.5 | 17.3 | 17.8 | 48.1 | 44.5 | 17.1 | inhibition of growth at 10 µM [21]: 17.4%; inhibition of growth at 10 µM [22]: 37.8%; inhibition of growth at 10 µM [23]: 23.2%; inhibition of growth at 10 µM [24]: < 15%; inhibition of growth at 10 µM [25]: 43.4%; inhibition of growth at 10 µM [26]: 19.2%; inhibition of growth at 10 µM [27]: 30.2%; inhibition of growth at 10 µM [28]: 19.9%; inhibition of growth at 10 µM [29]: 84.3%; inhibition of growth at 10 µM [30]: < 15%; inhibition of growth at 10 µM [31]: < 15%; inhibition of growth at 10 µM [32]: 21.3%
2 | Cc1nc2c(cnn2-c2ccccc2)c(=O)n1-c1ccc(NC(=O)c2ccco2)cc1 | 16.6 | < 15 | < 15 | < 15 | 26.1 | < 15 | < 15 | < 15 | < 15 | < 15 | 15.3 | < 15 | 16.6 | < 15 | < 15 | < 15 | < 15 | 19.8 | < 15 | < 15 | inhibition of growth at 10 µM [21]: < 15%; inhibition of growth at 10 µM [22]: < 15%; inhibition of growth at 10 µM [23]: < 15%; inhibition of growth at 10 µM [24]: < 15%; inhibition of growth at 10 µM [25]: < 15%; inhibition of growth at 10 µM [26]: < 15%; inhibition of growth at 10 µM [27]: < 15%; inhibition of growth at 10 µM [28]: < 15%; inhibition of growth at 10 µM [29]: 37.3%; inhibition of growth at 10 µM [30]: < 15%; inhibition of growth at 10 µM [31]: < 15%; inhibition of growth at 10 µM [32]: < 15%
3 | Cc1nc2c(cnn2-c2ccccc2)c(=O)n1-c1ccc(/N=C2\C(=O)Nc3ccccc32)cc1 | 36.2 | 31.7 | < 15 | 18.3 | 36.5 | < 15 | 27.7 | 24 | 19.6 | < 15 | 24.7 | < 15 | 23.1 | < 15 | < 15 | < 15 | < 15 | < 15 | 17.9 | < 15 | inhibition of growth at 10 µM [21]: 24.3%; inhibition of growth at 10 µM [22]: 17.6%; inhibition of growth at 10 µM [23]: 15.7%; inhibition of growth at 10 µM [24]: < 15%; inhibition of growth at 10 µM [25]: 24.8%; inhibition of growth at 10 µM [26]: < 15%; inhibition of growth at 10 µM [27]: < 15%; inhibition of growth at 10 µM [28]: < 15%; inhibition of growth at 10 µM [29]: 51.4%; inhibition of growth at 10 µM [30]: < 15%; inhibition of growth at 10 µM [31]: < 15%; inhibition of growth at 10 µM [32]: 34.7%
4 | Cc1nc2c(cnn2-c2ccccc2)c(=O)n1-c1ccc(NC(=O)c2ccc(F)cc2)cc1 | 36.9 | 34.3 | 45 | 38.2 | 64.8 | 35.4 | 39 | 46.9 | < 15 | 37.7 | 60.4 | < 15 | 31.6 | 22.1 | 57.2 | 23.5 | 19.3 | 57.5 | 51.7 | 16.2 | inhibition of growth at 10 µM [21]: < 15%; inhibition of growth at 10 µM [22]: < 15%; inhibition of growth at 10 µM [23]: 33.9%; inhibition of growth at 10 µM [24]: < 15%; inhibition of growth at 10 µM [25]: 36.3%; inhibition of growth at 10 µM [26]: 35.9%; inhibition of growth at 10 µM [27]: 46.2%; inhibition of growth at 10 µM [28]: 29%; inhibition of growth at 10 µM [29]: 85.5%; inhibition of growth at 10 µM [30]: < 15%; inhibition of growth at 10 µM [31]: < 15%; inhibition of growth at 10 µM [32]: 26.5%
5 | Cc1nc2c(cnn2-c2ccccc2)c(=O)n1-c1ccc(NC(=O)c2ccccc2)cc1 | 36.8 | 33.4 | 28.9 | 26.8 | 43.6 | 37.9 | 36.7 | 29.5 | 19 | 20.2 | 46.5 | 21.5 | 29.8 | < 15 | 30.4 | < 15 | 18.6 | 18.5 | 41.9 | < 15 | inhibition of growth at 10 µM [21]: 16.8%; inhibition of growth at 10 µM [22]: 29.2%; inhibition of growth at 10 µM [23]: 20.2%; inhibition of growth at 10 µM [24]: < 15%; inhibition of growth at 10 µM [25]: 38.4%; inhibition of growth at 10 µM [26]: 24.7%; inhibition of growth at 10 µM [27]: 27.2%; inhibition of growth at 10 µM [28]: 18.6%; inhibition of growth at 10 µM [29]: 71%; inhibition of growth at 10 µM [30]: < 15%; inhibition of growth at 10 µM [31]: < 15%; inhibition of growth at 10 µM [32]: < 15%
